LANA-H2A inh – blocks KSHV LANA binding to histone H2A/H2B. 0.6% of 320,000 active. cell-free LANA-H2A/H2B peptide, fluorescence polarization. inhibition, % (no concentration beside the values); in the data active means inhibition mostly above about 10%, no sharp cut-off; inactive means mostly below about 6.7%
HDAC3 inh – human HDAC3 inhibition; inhibition, % at 8.3 µM; AID 2718; 0.15% of 320,000 active; O15379; recombinant HDAC3, fluorogenic peptide/trypsin coupled, fluorescence; in the data active means inhibition above about 26%, passing the limit was not always enough; inconclusive means no clear call, values can overlap the other calls
DSG3 Ab inh – blocks pemphigus antibody binding to human desmoglein-3; P32926; DSG3-coupled beads, scFv-anti-DSG3-GFP binding, flow cytometry; stronger effect = lower value; binding (percent of control), % at 10 µM; 0.48% of 310,000 active; AID 588358;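 active means binding more than 3 SD below its plate's average and above zero; inconclusive means below that plate limit but binding exactly zero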;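 further: hits lower antibody fragment binding to DSG3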
Target sequence (P32926 whole entry, looked up, the tested form may be a part): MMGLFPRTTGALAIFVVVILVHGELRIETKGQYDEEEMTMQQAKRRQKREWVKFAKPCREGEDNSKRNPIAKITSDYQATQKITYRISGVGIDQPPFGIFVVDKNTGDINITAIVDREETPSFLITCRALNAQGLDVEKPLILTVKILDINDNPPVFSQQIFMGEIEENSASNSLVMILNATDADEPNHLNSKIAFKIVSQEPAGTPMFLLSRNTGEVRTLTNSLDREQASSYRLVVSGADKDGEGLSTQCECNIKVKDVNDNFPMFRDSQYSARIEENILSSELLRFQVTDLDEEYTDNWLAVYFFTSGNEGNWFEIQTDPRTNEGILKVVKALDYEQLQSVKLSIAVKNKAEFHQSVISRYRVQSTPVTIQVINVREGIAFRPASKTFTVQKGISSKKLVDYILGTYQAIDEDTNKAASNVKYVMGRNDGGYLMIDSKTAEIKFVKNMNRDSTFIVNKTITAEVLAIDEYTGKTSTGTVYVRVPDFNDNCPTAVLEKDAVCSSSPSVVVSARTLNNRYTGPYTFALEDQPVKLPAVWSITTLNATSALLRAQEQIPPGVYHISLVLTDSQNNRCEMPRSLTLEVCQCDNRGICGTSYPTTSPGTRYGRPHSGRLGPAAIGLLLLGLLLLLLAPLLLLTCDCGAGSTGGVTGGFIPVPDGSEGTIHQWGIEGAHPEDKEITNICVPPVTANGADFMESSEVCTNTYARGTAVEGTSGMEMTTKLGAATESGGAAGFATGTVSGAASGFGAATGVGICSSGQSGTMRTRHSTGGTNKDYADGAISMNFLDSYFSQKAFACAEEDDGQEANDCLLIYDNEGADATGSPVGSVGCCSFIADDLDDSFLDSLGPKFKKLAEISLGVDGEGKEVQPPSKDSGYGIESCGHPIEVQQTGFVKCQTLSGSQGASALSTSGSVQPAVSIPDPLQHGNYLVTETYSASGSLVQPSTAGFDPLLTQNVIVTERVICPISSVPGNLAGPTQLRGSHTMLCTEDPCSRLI
Arrestin-AP2 inh – blocks beta-arrestin peptide binding to AP2 adaptin | FITC-arrestin peptide / GST-AP2 beads, flow cytometry; AP2 beta2 appendage carries R879A mutation | AID 504490 | inhibition, % at 10 µM | 0.31% of 340,000 active;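 active means inhibition above a set limit, near 3 SD of compounds lacking own fluorescence, cut at about 54% in these data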;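 further: plate controls were DMSO wells for no effect and 5 µM unlabelled arrestin peptide for full effect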
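system = GST-tagged AP2 beta2-adaptin appendage (R879A) on 4 µm glutathione beads | reagent = FITC-labelled arrestin peptide probe, 50 nM final | schedule = compound with beads 12 min RT, then probe 1 h RT | signal = HyperCyt-sampled flow cytometry, FL1 channel, ex 488/em 535 nm | read-out = percent response from loss of bead-bound FITC fluorescence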
JMJD2C inh – blocks human GASC-1 demethylase activity; inhibition, % at 2.35 µM; Q9H3R0; 0.069% of 330,000 active; GST-JMJD2C(1-420) H3K9me3 demethylation, DELFIA europium;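 active means more than half of a compound's replicate wells show inhibition beyond 50%, single wells judged on their own value; inconclusive means some, but no more than half, of replicates pass 50% inhibition; inactive means no replicate passes 50% inhibition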;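 further: signal counts dimethyl H3K9 product captured on neutravidin plate; 0% = median of DMSO wells and 100% = 0.3 times that DMSO median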
T cell HTS – modulates CD8 T cell binding to vesicles | 2C CD8+ T cell-vesicle binding, flow cytometry; stronger effect = lower value | response (vesicle binding), % at 7 µM | 0.068% of 330,000 active | AID 2052;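 active means response, share of CD8 T cells binding vesicles, and their 90th percentile fluorescence all below set limits, cut at about 80% in these data, passing the limit was not always enough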;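 further: values below 100% mean blocked vesicle binding to the CD8+ T cells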
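Material: 2C TCR transgenic mouse naive CD8+ T cells, MACS-purified. Also added: QL9-charged Drosophila Ld/ICAM-1/B7-1 vesicles. Timing: binding 1.5 h at 37 °C. Measured by: high-throughput flow cytometry with anti-B7-1 and anti-CD8 staining. Read-out: percent CD8+ FL2 mean versus row control. Controls: Unloaded micro-vesicles (low), QL9 vesicles with 0.7% DMSO (high).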
Arr-AP2 CP1 – human beta-arrestin and AP2 interaction inhibition, cherry pick; 2% of 1,300 active; shares compounds with Arrestin-AP2 inh; GST-AP2 beads, FITC arrestin peptide binding, flow cytometry; GST-fused beta2-adaptin appendage, R879A mutant; inhibition, % at 10 µM;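 active means inhibition above a set limit, roughly 3 SD of non-fluorescent compound noise, cut at about 38% in these data; inactive means inhibition at or below that limit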;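 further: loss of bead fluorescence from 50 nM FITC arrestin peptide bound to appendage; 0% = negative control wells and 100% = excess unlabelled arrestin peptide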
GST-FITC bead – disrupts GST binding to glutathione beads, arrestin-AP2 artifact | shares compounds with Arrestin-AP2 inh | GST-fluorescein binding to GSH beads, fluorescence, counter-screen | inhibition, % at 10 µM | 2% of 1,300 active | AID 588338;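 active means inhibition above 50%, about 3 SD of the inhibition seen with non-fluorescent compounds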;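 further: fluorescein maleimide labelled GST captured on 4 micron glutathione beads; higher means more loss of bead fluorescence from quenching or blocked binding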
The depositor's hits bear a star; i = inactive; ? = inconclusive; / = not tested or not shown. Rows were chosen to be rich in hits. Some 1.6% of all compounds tested hit in one or more screens of this group.

SMILES	LANA-H2A inh	HDAC3 inh	DSG3 Ab inh	Arrestin-AP2 inh	JMJD2C inh	T cell HTS	Arr-AP2 CP1	GST-FITC bead
O=C(CCC1CCCN(C(=O)c2ccc3cc[nH]c3c2)C1)NCc1ccc(F)c(F)c1 (stereo not drawn)	-6	5	110	58*	0	177	9	-7
CCOc1ccc(NC(=O)CCC(=O)Oc2ccc(C)cc2)cc1	-5	-2	93	-8	-1	110	/	/
O=C(NCCN1CCOCC1)C1CCC(=O)N1Cc1ccccc1Cl (stereo not drawn)	-2	3	100	12	6	215	10	-2
CC1CN(S(=O)(=O)c2ccc(C(=O)Nc3nc(-c4cc5ccccc5o4)cs3)cc2)CC(C)O1 (stereo not drawn)	-3	3	84	107*	3	731	-6	-2
NC(=O)C1CCN(C2=C(Cl)C(=O)c3ccccc3C2=O)CC1	8	-2	/	54*	8	229	51*	0
COc1ccc(OCCn2c(=N)n(CCO)c3ccccc32)cc1	-5	-1	90	35	-2	196	/	/
COc1ccc2oc(=O)c(C(=O)OCc3ccccc3)cc2c1	2	3	104	-8	-2	273	/	/
COc1cc2c(cc1NC(=O)CN(C)Cc1ccc(OC)c(OC)c1)oc1ccccc12	-1	15	99	18	-1	443	0	-10
CCc1ccc(NC(=O)C2CCC(CNC(=O)[C@@H]3Cc4ccccc4CN3)CC2)cc1 (stereo partly drawn)	-4	1	103	2	0	63	/	/
COc1ccc(-c2nc(CS(=O)CC(=O)NC3CCC(C)CC3)c(C)o2)cc1OC (stereo not drawn)	1	-2	100	54*	33	296	-11	0
COC(=O)c1ccc(NC(=O)C2CC(=O)N(c3cc(C)ccc3C)C2)cc1 (stereo not drawn)	4	6	101	-1	3	182	/	/
CCN(CC(=O)Nc1ccc(NC(C)=O)cc1)C(=O)CCCSc1nc2ccccc2[nH]1	1	1	101	66*	-27	334	-16	1
COCCN(C(=O)c1cc(S(=O)(=O)N2CCCCC2)ccc1Cl)c1c(N)n(CC(C)C)c(=O)[nH]c1=O	/	/	102	-3	/	/	/	/
COc1ccc(/C=N/Nc2ccc([N+](=O)[O-])cc2S(=O)(=O)N2CCN(C)CC2)cc1	-4	-3	121	102*	-4	108	18	-4
NC(=O)c1ccsc1NC(=O)CSc1n[nH]c(N)n1	9	-1	/	/	6	418	/	/
Cn1nc(C(=O)Nc2ccccc2)c2c1-c1ccccc1S(=O)(=O)C2	3	14	103	58*	0	291	5	-8
COC(=O)c1ccc(NC(=O)CN2C(=O)C3C4C=CC(C4)C3C2=O)cc1 (stereo not drawn)	/	/	100	59*	-4	397	8	-5
O=C(Nc1cc(Cl)ccc1Oc1ccccc1)c1ccc(F)cc1	1	0	99	61*	1	261	-8	-10
O=C(NCCCN1CCCC1=O)c1cc(=O)c2ccccc2o1	1	0	101	74*	1	514	4	1
COc1ccc(-c2cc(C(F)F)n3ncc(C(=O)N4CCCc5ccccc54)c3n2)cc1	5	9	95	106*	7	82	8	66*
CC(NC(=O)COc1ccc(S(=O)(=O)N2CCOCC2)cc1)c1ccccc1 (stereo not drawn)	-1	1	97	25	0	386	/	/
COc1ccccc1C(=O)NCCC(=O)N1CCN(S(=O)(=O)c2ccccc2C(F)(F)F)CC1	/	/	103	-10	/	/	/	/
CCN1/C(=C\C(=S)Nc2ccccc2)Sc2ccccc21	-3	0	93	0	10	276	/	/
CC(=O)Nc1c(Br)cc2c(c1Br)Cc1cc([N+](=O)[O-])ccc1-2	/	/	92	-11	/	/	/	/
Cc1ccc2c(c1C)C(=O)C(=O)N2	/	/	/	-15	/	/	/	/
SMILES	LANA-H2A inh	HDAC3 inh	DSG3 Ab inh	Arrestin-AP2 inh	JMJD2C inh	T cell HTS	Arr-AP2 CP1	GST-FITC bead
O=C(O)C1OC(C(=O)O)C(C(=O)O)C1C(=O)O (stereo not drawn)	/	/	95	58*	/	/	-3	-3
Cc1cccc(N/N=C(\C(N)=O)C2=NC(C)(C)Cc3ccccc32)c1	-4	12	102	55*	-2	192	19	0
O=C(Nc1ccc(Nc2ccccc2)cc1)c1ccc(Cl)cc1	-1	-4	109	0	9	i	/	/
O=C(c1ccccc1F)N(NC(=O)C(O)(c1ccccc1)c1ccccc1)c1ccccc1	1	1	125	87*	-1	474	-7	2
COc1ccccc1C/C(N)=N/OC(=O)COc1cc(C)cc(C)c1C	1	4	102	-2	-3	172	/	/
CC(C)Cn1c(N)c(C(=O)COC(=O)c2ccccc2F)c(=O)n(C)c1=O	2	3	99	4	-8	136	-1	0
COc1ccc(S(=O)(=O)N2CCCCCC2)cc1C(=O)NCc1ccco1	3	3	/	4	7	156	/	/
Cc1cc(C)c(S(=O)(=O)ON2C(=O)c3ccccc3C2=O)cc1C	-3	2	101	4	-7	i	/	/
COc1ccc(N(CC(=O)N2CCOCC2)S(C)(=O)=O)cc1OC	3	4	106	-2	1	610	/	/
Cc1ccc(CN2C(=O)CCC2C(=O)NCCCN2CCOCC2)cc1 (stereo not drawn)	-1	5	101	92*	-6	521	5	-1
CC(NC(=O)CNC(=O)C1O[C@@H]2OC(C)(C)O[C@@H]2[C@H]2OC(C)(C)O[C@@H]12)C(=O)O (stereo partly drawn)	2	-14	99	6	5	169	/	/
COc1ccc(N(CC(=O)N/N=C/c2ccc(C(=O)O)cc2)S(=O)(=O)c2ccc(NC(C)=O)cc2)cc1	-1	3	101	4	2	239	/	/
O=C(CSc1ccc(-c2ccccc2)nn1)NC1CCCCC1	-3	6	101	63*	-34	204	-11	-2
O=C1CC(C(=O)N(CC2CCCO2)C(C(=O)NC2CCCCC2)c2ccncc2)CS1 (stereo not drawn)	-1	11	91	-3	-6	452	/	/
CCCCn1c(N)c(N(CC(C)C)C(=O)c2cc(Cl)nc3ccccc23)c(=O)[nH]c1=O	2	2	99	-7	-9	418	/	/
